What is called IC50 is the concentration that inhibits the measured activity by half. Low readings indicate higher potency, high ones lower potency. For orientation: residual activity means the share of the control activity or signal that is left under treatment. A word on the inhibition in vivo: it is how much of the control response was suppressed.

The target of assay [1] is T1, Polyunsaturated fatty acid lipoxygenase ALOX12 (Homo sapiens, UniProt P18054).
T1 sequence (P18054 whole entry): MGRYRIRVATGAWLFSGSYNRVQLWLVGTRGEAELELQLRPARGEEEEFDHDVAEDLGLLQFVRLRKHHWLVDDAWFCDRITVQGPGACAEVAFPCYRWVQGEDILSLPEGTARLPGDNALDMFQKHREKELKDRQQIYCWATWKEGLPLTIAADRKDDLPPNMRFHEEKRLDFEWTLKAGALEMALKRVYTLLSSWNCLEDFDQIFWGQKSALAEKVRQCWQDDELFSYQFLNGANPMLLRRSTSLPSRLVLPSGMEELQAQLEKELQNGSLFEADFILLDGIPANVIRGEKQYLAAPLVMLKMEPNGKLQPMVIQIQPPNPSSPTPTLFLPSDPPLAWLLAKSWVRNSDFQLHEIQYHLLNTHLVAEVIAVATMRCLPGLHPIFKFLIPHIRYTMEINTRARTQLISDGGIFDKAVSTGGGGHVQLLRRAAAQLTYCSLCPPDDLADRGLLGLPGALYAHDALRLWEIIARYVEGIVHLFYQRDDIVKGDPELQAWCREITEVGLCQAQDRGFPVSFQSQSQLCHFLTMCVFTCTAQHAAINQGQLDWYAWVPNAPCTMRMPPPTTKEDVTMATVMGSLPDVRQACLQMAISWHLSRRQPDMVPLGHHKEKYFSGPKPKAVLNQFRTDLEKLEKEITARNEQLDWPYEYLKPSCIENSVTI
In words: Inhibition of 12-LO in human neutrophils.

Assay [2] has as its target T2, Prostaglandin E synthase (Homo sapiens) (UniProt O14684).
T2 sequence (whole entry): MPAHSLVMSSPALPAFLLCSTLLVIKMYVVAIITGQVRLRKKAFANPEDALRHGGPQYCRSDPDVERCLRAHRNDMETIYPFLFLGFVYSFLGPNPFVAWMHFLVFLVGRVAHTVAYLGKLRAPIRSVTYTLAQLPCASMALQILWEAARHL
In words: (§1) Inhibition of mPGES1-mediated PGE2 formation in LPS-stimulated human monocytes preincubated for 15 mins before arachidonic acid substrate addition measured after 30 mins by UPLC-MS/MS analysis. The class given is cell-based. In short, it runs like this:
(§2)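 Fresh human monocytes (adherence-isolated, >85% CD14+; 5 × 10⁶/well) primed with LPS 1 μg/mL for 24 h. Washed, 15 min preincubation, then 2.5 μM A23187 plus 20 μM arachidonic acid for 30 min. Eicosanoids extracted and measured by UPLC-MS/MS, normalized to PGB1 as relative intensities. Two to three independent experiments.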

The target in assay [3] is T3, Polyunsaturated fatty acid 5-lipoxygenase (Homo sapiens) (UniProt P09917).
T3 sequence (whole entry): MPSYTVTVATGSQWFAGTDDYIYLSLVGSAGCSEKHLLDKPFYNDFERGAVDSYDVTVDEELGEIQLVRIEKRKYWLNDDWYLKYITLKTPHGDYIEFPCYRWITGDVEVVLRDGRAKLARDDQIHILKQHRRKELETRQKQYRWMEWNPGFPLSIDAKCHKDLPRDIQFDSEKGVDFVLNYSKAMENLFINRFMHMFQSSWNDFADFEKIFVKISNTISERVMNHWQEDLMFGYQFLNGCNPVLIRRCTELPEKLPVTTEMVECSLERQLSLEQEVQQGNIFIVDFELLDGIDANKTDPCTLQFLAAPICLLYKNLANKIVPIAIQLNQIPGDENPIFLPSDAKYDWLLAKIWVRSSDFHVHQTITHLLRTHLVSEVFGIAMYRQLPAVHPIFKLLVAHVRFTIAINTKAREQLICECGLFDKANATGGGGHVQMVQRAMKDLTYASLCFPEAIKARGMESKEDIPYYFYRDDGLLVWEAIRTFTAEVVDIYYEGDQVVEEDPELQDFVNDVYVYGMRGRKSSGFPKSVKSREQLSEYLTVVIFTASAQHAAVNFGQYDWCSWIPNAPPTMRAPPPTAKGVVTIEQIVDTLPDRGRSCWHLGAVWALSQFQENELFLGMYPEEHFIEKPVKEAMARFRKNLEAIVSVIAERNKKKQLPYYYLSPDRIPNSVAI
In words: Inhibition of 5-LO in human neutrophils using arachidonic acid as substrate assessed as residual activity preincubated at 10 uM for 15 mins measured after 10 mins by HPLC analysis relative to control. An outline of the steps: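 Fresh human neutrophils, 1 × 10⁷/mL in PBS pH 7.4 with 1 mM CaCl2 and 1 mg/mL glucose, preincubated 15 min at 37 °C. Stimulated with 2.5 μM A23187 plus 20 μM arachidonic acid for 10 min at 37 °C; methanol stop. LTB4, its all-trans isomers and 5-H(P)ETE by HPLC.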

In assay [4] the target is Prostaglandin G/H synthase 1 (Homo sapiens, UniProt P23219). In words: Inhibition of COX1-mediated […] in human platelets assessed as residual activity by measuring formation of 12-HHT from arachidonic acid preincubated at 10 uM for 5 mins measured after 5 mins by RP-HPLC analysis relative to control; values are per cent of control.
Prostaglandin G/H synthase 1, sequence (P23219 whole entry): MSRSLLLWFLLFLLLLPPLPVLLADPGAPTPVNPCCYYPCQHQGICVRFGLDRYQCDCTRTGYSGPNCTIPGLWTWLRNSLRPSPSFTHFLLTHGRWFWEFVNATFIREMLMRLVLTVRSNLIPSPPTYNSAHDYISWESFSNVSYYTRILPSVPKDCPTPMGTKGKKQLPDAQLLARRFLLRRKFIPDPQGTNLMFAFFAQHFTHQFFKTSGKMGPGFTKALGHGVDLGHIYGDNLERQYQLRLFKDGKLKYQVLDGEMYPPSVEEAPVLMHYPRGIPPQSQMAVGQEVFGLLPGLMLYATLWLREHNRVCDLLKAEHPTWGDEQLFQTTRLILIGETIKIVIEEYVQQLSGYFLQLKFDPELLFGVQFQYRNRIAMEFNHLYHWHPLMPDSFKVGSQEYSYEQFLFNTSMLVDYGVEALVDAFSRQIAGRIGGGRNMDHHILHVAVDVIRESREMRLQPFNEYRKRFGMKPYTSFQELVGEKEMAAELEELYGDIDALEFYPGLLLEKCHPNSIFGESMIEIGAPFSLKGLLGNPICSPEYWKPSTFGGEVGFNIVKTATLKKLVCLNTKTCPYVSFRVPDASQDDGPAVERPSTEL
A further assay deals with T4, Prostaglandin E synthase (Homo sapiens, UniProt O14684).
T4 sequence (O14684 whole entry): T2 sequence (whole entry)
Described as §1. Format: cell-based. An outline of the steps: as §2

In assay [5] the target is T5, Prostaglandin G/H synthase 2 (Homo sapiens, UniProt P35354).
T5 sequence (P35354 whole entry): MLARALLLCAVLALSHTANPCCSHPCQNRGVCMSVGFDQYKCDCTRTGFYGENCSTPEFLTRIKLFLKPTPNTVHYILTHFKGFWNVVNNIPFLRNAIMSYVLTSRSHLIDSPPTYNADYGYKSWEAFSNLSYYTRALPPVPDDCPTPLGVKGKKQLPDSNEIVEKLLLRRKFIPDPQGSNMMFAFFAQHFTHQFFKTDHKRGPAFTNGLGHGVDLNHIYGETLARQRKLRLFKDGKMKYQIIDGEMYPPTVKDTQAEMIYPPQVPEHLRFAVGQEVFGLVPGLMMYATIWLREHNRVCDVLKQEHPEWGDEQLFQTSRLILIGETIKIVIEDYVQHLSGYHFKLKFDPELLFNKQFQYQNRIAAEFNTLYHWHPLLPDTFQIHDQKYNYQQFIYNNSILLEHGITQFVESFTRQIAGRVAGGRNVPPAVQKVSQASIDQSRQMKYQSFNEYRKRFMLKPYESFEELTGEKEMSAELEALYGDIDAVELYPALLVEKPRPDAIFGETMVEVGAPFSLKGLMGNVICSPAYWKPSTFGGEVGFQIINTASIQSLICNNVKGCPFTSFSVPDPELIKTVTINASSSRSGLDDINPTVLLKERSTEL
In words: Inhibition of COX2-mediated PGD2 formation in LPS-stimulated human monocytes preincubated for 15 mins before arachidonic acid substrate addition measured after 30 mins by UPLC-MS/MS analysis. The class given is cell-based.

The next assay relates to Mus musculus. In words: Antiinflammatory activity in zymosan-induced peritonitis CD1 mouse model assessed as suppression of neutrophil infiltration at 10 mg/kg, ip administered 30 mins before challenge measured 4 hrs post zymosan challenge relative to control. Format: functional. The conditions noted are these: route intraperitoneal. In short, it runs like this: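 Zymosan peritonitis in male CD-1 mice (n = 5−11): ip dose in 2% DMSO/saline 30 min before ip zymosan. Peritoneal lavage with 3 mL cold PBS at 4 h. Exudate cells counted by light microscopy in a Burker chamber after trypan blue staining; % inhibition vs vehicle.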

Activity calls are given as the source filed them. No cut-off for these calls is given here.

In assay [1], `COc1cc(/C=C/c2cc(-c3ccc(O)c(OC)c3)[nH]n2)ccc1O` came in with an IC50 of 7.7 µM. Further, in assay [2], the inhibition entry is “Active”.
On to `COc1cc(/C=C/C(=O)CC(=O)/C=C/c2cc(CC=C(C)C)c(O)c(OC)c2)cc(CC=C(C)C)c1O`, for which the Activity in assay [3] turned out to be 74.3%.
For the compound `COc1cc(/C=C/c2cc(/C=C/c3ccc(O)c(OC)c3)[nH]n2)ccc1O` [CURCUMIN PYRAZOLE], the residual activity in assay [4] came to 82.3%. In addition, the IC50 in assay [1] turned out to be 7.3 µM. In addition, the inhibition result in assay [2] was “Active”.
As to `COc1cc(CCC(=O)CC(=O)CCc2ccc(O)c(OC)c2)ccc1O` [TETRAHYDROCURCUMIN], in assay [3], the Activity was 70.1%.
At Prostaglandin E synthase, `COc1cc(/C=C/C(=O)CC(=O)/C=C/c2ccc(O)c(OC)c2)ccc1O` [CURCUMIN] had a half-maximal inhibitory concentration (IC50) of 1.2 µM.
On to `COc1cc(/C=C/c2cc(/C=C/c3cc(CC=C(C)C)c(O)c(OC)c3)[nH]n2)cc(CC=C(C)C)c1O`, for which the IC50 (in assay [5]; against Prostaglandin E synthase) was greater than 10 µM throughout. Besides, in the assay on Mus musculus, the inhibition in vivo at 10 mg/kg worked out at 75%.

Values taken from ChEMBL document CHEMBL3286393 (J Med Chem, 2014).
